From article PMC6500982 (Cancer Science, 2019)
Entries after “also recorded” stand apart in the source; their conditions may differ.

Legend:
[1] = Pharmacokinetics of plasma tirabrutinib, Cycle 1 Day 1 and Day 28; format: in vivo, human
[2] = test system: ABC‐DLBCL cell line, TMD8; settings: cited from earlier work
[3] = biological target: Bruton's tyrosine kinase (BTK) (Homo sapiens, UniProt Q06187); format: in vivo
Procedure, shortened: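 PBMCs isolated from blood drawn pre-dose and 2 hours post-dose on Cycle 1 Day 1 were analysed by western blot with anti-pBTK, anti-BTK and anti-β-actin antibodies. pBTK band intensity was quantified by imaging analyzer, normalised to β-actin, and expressed relative to the pre-dose Day 1 level (set as 100%).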

[4] = B‐cell NHL, European phase I study; cited from earlier work
[5] = test system: TMD8 transplanted mouse tumor model; settings: cited from earlier work
[6] = test system: relapsed/refractory B‐cell NHL and CLL; experiment: Efficacy; format: in vivo, human; settings: for Partial response (VGPR or PR): includes lymphocytosis assessed as modified PR
Procedure, shortened: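 Open-label, multicenter, non-randomised study in Japanese adults (≥20 y) with relapsed/refractory B-cell NHL (DLBCL, MCL, FL, MZL, WM/LPL) or CLL/SLL. Oral test compound was given at 160, 320 or 480 mg QD, or 300 mg BID, until progression, unacceptable AEs or consent withdrawal. Best response was graded per International Workshop Criteria for NHL, WM and CLL. ORR was CR plus PR, including PR with residual lymphocytosis, with Clopper–Pearson 95% CIs. Analysis included all patients receiving ≥1 dose.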

[7] = DLBCL, 3 patients who received 300 mg BID

Chain of Bruton's tyrosine kinase (BTK) (Q06187 whole entry): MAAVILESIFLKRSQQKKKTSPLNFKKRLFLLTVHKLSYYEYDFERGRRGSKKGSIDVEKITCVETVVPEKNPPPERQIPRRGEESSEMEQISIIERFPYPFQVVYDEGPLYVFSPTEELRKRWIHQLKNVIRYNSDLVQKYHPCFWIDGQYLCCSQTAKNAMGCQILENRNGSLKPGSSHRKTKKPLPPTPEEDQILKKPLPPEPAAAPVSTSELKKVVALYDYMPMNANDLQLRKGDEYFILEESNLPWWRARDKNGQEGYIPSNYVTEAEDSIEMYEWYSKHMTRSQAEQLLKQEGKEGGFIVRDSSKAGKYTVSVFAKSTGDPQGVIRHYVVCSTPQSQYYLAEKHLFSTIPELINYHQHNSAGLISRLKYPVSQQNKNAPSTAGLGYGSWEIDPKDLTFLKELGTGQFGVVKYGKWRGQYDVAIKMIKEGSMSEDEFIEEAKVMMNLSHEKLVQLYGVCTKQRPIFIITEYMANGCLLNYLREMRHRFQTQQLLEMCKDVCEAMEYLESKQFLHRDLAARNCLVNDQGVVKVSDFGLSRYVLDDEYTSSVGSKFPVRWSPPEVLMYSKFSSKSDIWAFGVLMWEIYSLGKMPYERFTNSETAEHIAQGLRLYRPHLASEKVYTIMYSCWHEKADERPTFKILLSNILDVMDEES

## CC#CC(=O)N1CC[C@@H](n2c(=O)n(-c3ccc(Oc4ccccc4)cc3)c3c(N)ncnc32)C1 [tirabrutinib]
[1]; 160 mg QD to 300 mg BID
  Pharmacokinetics linearity: linear
[1]; 160 to 480 mg QD
  Increase in Cmax and AUC with dose: increased in a dose‐dependent manner
[1]; C1D28
  Arithmetic mean trough plasma concentration, 300 mg BID vs 480 mg QD: 3.2 fold
[1]; Day 28 vs Day 1
  Accumulation following multiple doses: little accumulation
[2]
  Cytostatic properties in vitro: cytostatic properties
[3]; 11 patients with confirmed basal pBTK expression, doses ≥160 mg QD
  Expression level of pBTK in PBMC: suppressed the expression level of pBTK in all 11 patients; also recorded: fully suppressed
[3]; patients other than the CLL patient, 2 hours post–dose on Day 1 of Cycle 1
  pBTK suppression: Complete suppression
[4]
  Tolerability observed up to (dose): up to 480 mg once daily (QD)
[5]
  Cytostatic properties in vivo: cytostatic properties
[6]; 160 mg QD N = 3
  Complete response (CR, CRu, CRi): 1 (33.3) n (%)
  Overall response (CR, CRu, CRi, VGPR or PR): 3 (100.0) n (%)
  Partial response (VGPR or PR): 2 (66.7) n (%)
[6]; 300 mg BID N = 7
  Complete response (CR, CRu, CRi): 3 (42.9) n (%)
  Overall response (CR, CRu, CRi, VGPR or PR): 4 (57.1) n (%)
  Partial response (VGPR or PR): 1 (14.3) n (%)
[6]; 320 mg QD N = 3
  Complete response (CR, CRu, CRi): 2 (66.7) n (%)
  Overall response (CR, CRu, CRi, VGPR or PR): 3 (100.0) n (%)
  Partial response (VGPR or PR): 1 (33.3) n (%)
[6]; 480 mg QD N = 4
  Complete response (CR, CRu, CRi): 0 (.0) n (%)
  Overall response (CR, CRu, CRi, VGPR or PR): 3 (75.0) n (%)
  Partial response (VGPR or PR): 3 (75.0) n (%)
[6]; Cohort 3 (480 mg QD)
  Median progression‐free survival: 109 days
[6]; Cohorts 1, 2 and 4
  Median progression‐free survival: not estimable
[6]; DLBCL (5 patients)
  Number of CR: 2
[6]; [7]
  Best overall response CR, number of patients: 2 patients
  Best overall response stable disease, number of patients: 1 patient
[6]; FL (5 patients)
  Number of CR: 1
[6]; MCL (4 patients)
  Number of CR: 3
[6]; Total N = 17
  Complete response (CR, CRu, CRi): 6 (35.3) n (%)
  Overall response (CR, CRu, CRi, VGPR or PR): 13 (76.5) n (%)
  Partial response (VGPR or PR): 7 (41.2) n (%)
[6]; all patients (13/17)
  Overall response rate (≥PR): 76.5%
[6]; of 13 patients who achieved PR or more
  Patients with early response within 1 month after beginning of treatment: 8 patients
